Measurements: ChEMBL document CHEMBL1159129, “Novel amidino substituted 2-phenylbenzothiazoles: synthesis, antitumor evaluation in vitro and acute toxicity testing in vivo” (Bioorg Med Chem, 2010)

Tested on: HCT-116
Experiment: Growth inhibition of human HCT116 cells after 72 hrs by MTT assay
Format: functional, cell-based
Conditions: HCT-116, 72 h
How it was run: (§1)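 Modified NCI protocol. Cells were plated on day 0 at 1-3 × 10^4 cells/mL according to doubling time. Agents were dissolved in DMSO (stock 4 × 10^-2 M) and serially diluted 10-fold in medium (10^-8–10^-4 M), with 72 h exposure. Viability by MTT (mitochondrial dehydrogenase). Four wells, three independent runs. IC50 from linear regression of the two concentrations flanking 50% growth.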

Question: Which IC50 does the source give for `O=[N+]([O-])c1ccc(-c2nc3ccc(C4=NCCN4)cc3s2)cc1` here?
Answer: Its IC50 is 8000 nM.

Question: Which IC50 does the source give for `Cl.Nc1ccc(-c2nc3ccc(C4=NCCN4)cc3s2)cc1` here?
Answer: The IC50 was 1000 nM.

Question: For `N=C(N)c1ccc(-c2nc3ccc(C(=N)N)cc3s2)cc1`, which IC50 is on record?
Answer: Its IC50 is 64000 nM.

Question: Which IC50 does the source give for `c1cc(-c2nc3ccc(C4=NCCN4)cc3s2)ccc1C1=NCCN1` here?
Answer: The IC50 was 2000 nM.

Question: Which IC50 does the source give for `O=[N+]([O-])c1ccc2nc(-c3ccc(C4=NCCN4)cc3)sc2c1` here?
Answer: The IC50 was 3000 nM.

Question: Which IC50 does the source give for `Cl.N=C(N)c1ccc(-c2nc3ccc(N)cc3s2)cc1` here?
Answer: Its IC50 is 3000 nM.

Question: Which IC50 does the source give for `Cl.N=C(N)c1ccc2nc(-c3ccc(N)cc3)sc2c1` here?
Answer: The IC50 was 10000 nM.

Question: Which IC50 does the source give for `N=C(N)c1ccc2nc(-c3ccc([N+](=O)[O-])cc3)sc2c1` here?
Answer: The IC50 was 2000 nM.

Question: Which IC50 does the source give for `N=C(N)c1ccc(-c2nc3ccc([N+](=O)[O-])cc3s2)cc1` here?
Answer: Its IC50 is 1000 nM.

Question: Which IC50 does the source give for `Cl.Nc1ccc2nc(-c3ccc(C4=NCCN4)cc3)sc2c1` here?
Answer: The IC50 was 1000 nM.

Tested on: SW-620
Experiment: Growth inhibition of human SW620 cells after 72 hrs by MTT assay
Format: functional, cell-based
Conditions: SW-620, 72 h
How it was run: as §1

Question: Which IC50 does the source give for `O=[N+]([O-])c1ccc(-c2nc3ccc(C4=NCCN4)cc3s2)cc1` here?
Answer: The IC50 was 7000 nM.

Question: With `Cl.Nc1ccc(-c2nc3ccc(C4=NCCN4)cc3s2)cc1` as the molecule, how does the IC50 read?
Answer: The IC50 was 700 nM.

Question: For `N=C(N)c1ccc(-c2nc3ccc(C(=N)N)cc3s2)cc1`, which IC50 is on record?
Answer: The IC50 was over 100000 nM.

Question: Which IC50 does the source give for `c1cc(-c2nc3ccc(C4=NCCN4)cc3s2)ccc1C1=NCCN1` here?
Answer: Its IC50 is 800 nM.

Question: With `O=[N+]([O-])c1ccc2nc(-c3ccc(C4=NCCN4)cc3)sc2c1` as the molecule, how does the IC50 read?
Answer: Its IC50 is 2000 nM.

Question: Which IC50 does the source give for `Cl.N=C(N)c1ccc(-c2nc3ccc(N)cc3s2)cc1` here?
Answer: Its IC50 is 4000 nM.

Question: Which IC50 does the source give for `Cl.N=C(N)c1ccc2nc(-c3ccc(N)cc3)sc2c1` here?
Answer: Its IC50 is 7000 nM.

Question: Which IC50 does the source give for `N=C(N)c1ccc2nc(-c3ccc([N+](=O)[O-])cc3)sc2c1` here?
Answer: Its IC50 is 2000 nM.

Question: With `N=C(N)c1ccc(-c2nc3ccc([N+](=O)[O-])cc3s2)cc1` as the molecule, how does the IC50 read?
Answer: Its IC50 is 2000 nM.

Question: Which IC50 does the source give for `Cl.Nc1ccc2nc(-c3ccc(C4=NCCN4)cc3)sc2c1` here?
Answer: The IC50 was 300 nM.

Tested on: MCF7
Experiment: Growth inhibition of human MCF7 cells after 72 hrs by MTT assay
Format: functional, cell-based
Conditions: MCF7, 72 h
How it was run: as §1

Question: For `O=[N+]([O-])c1ccc(-c2nc3ccc(C4=NCCN4)cc3s2)cc1`, which IC50 is on record?
Answer: The IC50 was 11000 nM.

Question: With `Cl.Nc1ccc(-c2nc3ccc(C4=NCCN4)cc3s2)cc1` as the molecule, how does the IC50 read?
Answer: Its IC50 is 1700 nM.

Question: With `N=C(N)c1ccc(-c2nc3ccc(C(=N)N)cc3s2)cc1` as the molecule, how does the IC50 read?
Answer: The IC50 was 11000 nM.

Question: For `c1cc(-c2nc3ccc(C4=NCCN4)cc3s2)ccc1C1=NCCN1`, which IC50 is on record?
Answer: Its IC50 is 1000 nM.

Question: Which IC50 does the source give for `O=[N+]([O-])c1ccc2nc(-c3ccc(C4=NCCN4)cc3)sc2c1` here?
Answer: The IC50 was 3000 nM.

Question: With `Cl.N=C(N)c1ccc(-c2nc3ccc(N)cc3s2)cc1` as the molecule, how does the IC50 read?
Answer: The IC50 was 200 nM.

Question: With `Cl.N=C(N)c1ccc2nc(-c3ccc(N)cc3)sc2c1` as the molecule, how does the IC50 read?
Answer: Its IC50 is 9000 nM.

Question: With `N=C(N)c1ccc2nc(-c3ccc([N+](=O)[O-])cc3)sc2c1` as the molecule, how does the IC50 read?
Answer: The IC50 was 2000 nM.

Question: With `N=C(N)c1ccc(-c2nc3ccc([N+](=O)[O-])cc3s2)cc1` as the molecule, how does the IC50 read?
Answer: Its IC50 is 1000 nM.

Question: Which IC50 does the source give for `Cl.Nc1ccc2nc(-c3ccc(C4=NCCN4)cc3)sc2c1` here?
Answer: Its IC50 is 1000 nM.

Tested on: not listed separately
Experiment: Acute toxicity in po dosed BALB/c mouse
Format: organism-based
Conditions: in vivo
How it was run: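 Female nulliparous, non-pregnant BALB/c mice, 12 weeks old, housed singly; food withheld 3-4 h before and 1-2 h after dosing. Single gavage dose in physiological saline (sonicated 15 min at 69 °C just before use), 0.5 mL/25 g body mass. OECD 425 up-and-down procedure, one animal per 24 h, dose adjusted by prior outcome; LD50 by maximum likelihood (AOT425StatPgm), 95% confidence interval.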

Question: For `Cl.Nc1ccc(-c2nc3ccc(C4=NCCN4)cc3s2)cc1`, which LD50 is on record?
Answer: Its LD50 is 696 mg/kg.

Question: Which LD50 does the source give for `Cl.N=C(N)c1ccc(-c2nc3ccc(N)cc3s2)cc1` here?
Answer: Its LD50 is 250 mg/kg.

Question: With `Cl.N=C(N)c1ccc2nc(-c3ccc(N)cc3)sc2c1` as the molecule, how does the LD50 read?
Answer: Its LD50 is 67.3 mg/kg.

Question: Which LD50 does the source give for `Cl.Nc1ccc2nc(-c3ccc(C4=NCCN4)cc3)sc2c1` here?
Answer: Its LD50 is 250 mg/kg.

Tested on: MOLT-4
Experiment: Growth inhibition of human MOLT4 cells after 72 hrs by MTT assay
Format: functional, cell-based
Conditions: MOLT-4, 72 h
How it was run: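 MOLT-4 leukemia cells grown in suspension in RPMI with 10% FBS, 2 mM glutamine, penicillin/streptomycin, 5% CO2, 37 °C. Inoculated at 1-3 × 10^4 cells/mL. Compounds from 4 × 10^-2 M DMSO stock were tested at 10^-8 to 10^-4 M (10-fold steps) for 72 h, then MTT. Quadruplicates in three experiments. IC50 interpolated by linear regression around 50% growth; '>' highest concentration when not reached.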

Question: With `O=[N+]([O-])c1ccc(-c2nc3ccc(C4=NCCN4)cc3s2)cc1` as the molecule, how does the IC50 read?
Answer: The IC50 was 17000 nM.

Question: For `Cl.Nc1ccc(-c2nc3ccc(C4=NCCN4)cc3s2)cc1`, which IC50 is on record?
Answer: Its IC50 is 1000 nM.

Question: With `N=C(N)c1ccc(-c2nc3ccc(C(=N)N)cc3s2)cc1` as the molecule, how does the IC50 read?
Answer: Its IC50 is over 100000 nM.

Question: For `c1cc(-c2nc3ccc(C4=NCCN4)cc3s2)ccc1C1=NCCN1`, which IC50 is on record?
Answer: Its IC50 is 3000 nM.

Question: Which IC50 does the source give for `O=[N+]([O-])c1ccc2nc(-c3ccc(C4=NCCN4)cc3)sc2c1` here?
Answer: The IC50 was 2000 nM.

Question: With `Cl.N=C(N)c1ccc(-c2nc3ccc(N)cc3s2)cc1` as the molecule, how does the IC50 read?
Answer: The IC50 was 2000 nM.

Question: For `Cl.N=C(N)c1ccc2nc(-c3ccc(N)cc3)sc2c1`, which IC50 is on record?
Answer: Its IC50 is 3000 nM.

Question: Which IC50 does the source give for `N=C(N)c1ccc2nc(-c3ccc([N+](=O)[O-])cc3)sc2c1` here?
Answer: Its IC50 is 2000 nM.

Question: For `N=C(N)c1ccc(-c2nc3ccc([N+](=O)[O-])cc3s2)cc1`, which IC50 is on record?
Answer: Its IC50 is 1000 nM.

Question: With `Cl.Nc1ccc2nc(-c3ccc(C4=NCCN4)cc3)sc2c1` as the molecule, how does the IC50 read?
Answer: Its IC50 is 1000 nM.

Tested on: NCI-H460
Experiment: Growth inhibition of human H460 cells after 72 hrs by MTT assay
Format: functional, cell-based
Conditions: NCI-H460, 72 h
How it was run: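 H460 lung carcinoma cells grown as monolayers in DMEM with 10% FBS, 2 mM glutamine, penicillin/streptomycin, 5% CO2, 37 °C. Seeded day 0 at 1-3 × 10^4 cells/mL. DMSO stocks (4 × 10^-2 M) were diluted in medium to five 10-fold concentrations, 10^-8 to 10^-4 M, for 72 h. MTT read-out, quadruplicate, three experiments. IC50 by linear regression of concentrations bracketing 50% growth.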

Question: For `O=[N+]([O-])c1ccc(-c2nc3ccc(C4=NCCN4)cc3s2)cc1`, which IC50 is on record?
Answer: The IC50 was 4000 nM.

Question: For `Cl.Nc1ccc(-c2nc3ccc(C4=NCCN4)cc3s2)cc1`, which IC50 is on record?
Answer: The IC50 was 400 nM.

Question: For `N=C(N)c1ccc(-c2nc3ccc(C(=N)N)cc3s2)cc1`, which IC50 is on record?
Answer: The IC50 was 78000 nM.

Question: For `c1cc(-c2nc3ccc(C4=NCCN4)cc3s2)ccc1C1=NCCN1`, which IC50 is on record?
Answer: Its IC50 is 2000 nM.

Question: For `O=[N+]([O-])c1ccc2nc(-c3ccc(C4=NCCN4)cc3)sc2c1`, which IC50 is on record?
Answer: Its IC50 is 3000 nM.

Question: Which IC50 does the source give for `Cl.N=C(N)c1ccc(-c2nc3ccc(N)cc3s2)cc1` here?
Answer: The IC50 was 200 nM.

Question: With `Cl.N=C(N)c1ccc2nc(-c3ccc(N)cc3)sc2c1` as the molecule, how does the IC50 read?
Answer: The IC50 was 4000 nM.

Question: For `N=C(N)c1ccc2nc(-c3ccc([N+](=O)[O-])cc3)sc2c1`, which IC50 is on record?
Answer: The IC50 was 1000 nM.

Question: For `N=C(N)c1ccc(-c2nc3ccc([N+](=O)[O-])cc3s2)cc1`, which IC50 is on record?
Answer: The IC50 was 1000 nM.

Question: With `Cl.Nc1ccc2nc(-c3ccc(C4=NCCN4)cc3)sc2c1` as the molecule, how does the IC50 read?
Answer: The IC50 was 300 nM.
